Drawing on ChEMBL document CHEMBL4513216, “Probing the Open Global Health Chemical Diversity Library for Multistage-Active Starting Points for Next-Generation Antimalarials” (ACS Infect Dis, 2020), this text covers cytotoxicity for 39 compounds.

This data set can be described thus: Toxicity liver stage against HepG2, at 10uM. Type of data set: cell-based. On the set-up: test concentration 10 uM, cell line HepG2-A16-CD81EGFP. Conditions: human, HepG2-A16-CD81EGFP cells; read-out: INHIBITION
The gist of the method: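 Uninfected HepG2-A16-CD81EGFP cells, 3 × 10^3 per well, 1536-well, plated on prespotted compound at 10 μM final, parasite-free screening media added to match infected plates; puromycin 10 μM positive, DMSO 0.5% negative; run in parallel with 48 h PbLuc assay at 37 °C, 5% CO2; viability by CellTiter-Glo luminescence, normalized to controls.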
For `COc1c(C2CCCN2C(=O)c2ccc3[nH]cnc3c2)c(C)nn1C` (centres undefined), the cytotoxicity at 10 µM was -8.04%.
As for `CC(C)(C)c1nnc(CNc2c(F)cccc2-n2cccn2)o1`, the figure is -8.25%.
Consider `CN(C)CCNC(=O)C1Cc2nc(-c3ccccc3)sc2N1CC1CC1` (centres undefined), for which the cytotoxicity at 10 µM came out at 5.15%.
On to `CC(=O)NCc1nc(CC(C)C)nn1-c1cccc(C)c1`, for which the cytotoxicity at 10 µM came to 6.54%.
In the case of `CS(=O)(=O)CCC(=O)Nc1cc(F)ccc1OCC1CCCO1` (centres undefined) it was 3.41%.
Take `COc1ccc(C[C@H]2CN(C3CCOCC3)CC[C@H]2OCC2CC2)cc1`: the cytotoxicity at 10 µM was -6.57%.
For `COc1cccc(Cn2ncnc2CNC(C)=O)c1`, the cytotoxicity at 10 µM turned out to be 0.15%.
In the case of `Nc1cc(-c2cncnc2C2CCN(C(=O)c3ccccc3)C2)ccn1` (centres undefined) it was 1.32%; in that of `CCCN(Cc1cccnc1)C(=O)C1CCN(Cc2ccco2)CC1`, 0.376%.
As for `CNC(=O)C(C)(C)N1CCC[C@H]1C(=O)NCC1CC1`, the figure is 2.05%.
Take `CCNc1nnc(CCn2nc(C)c(Br)c2C)s1`: the cytotoxicity at 10 µM worked out at 2.14%.
Turning to `CN1CC2(COCCN(C(=O)c3ccco3)C2)OCC1=O` (centres undefined), the cytotoxicity at 10 µM amounted to 2.33%.
Turning to `OCC1CCCN1c1cc(NCc2cc3ccccc3o2)ncn1` (centres undefined), the cytotoxicity at 10 µM is 7.53%.
In the case of `O=C(NC1CCC1)[C@H]1C[C@@H]2[C@@H](C1)OCCN2CC1CC1` it was -2.17%; in that of `CCc1nnc(Nc2cccc(C3CCN(C(C)=O)CC3)n2)s1`, 0.579%.
In the case of `CCOc1cccc(COC(=O)c2ccc(Cl)cn2)n1`, the cytotoxicity at 10 µM is -3.44%.
As for `CC(C)S(=O)(=O)N1C[C@H]2OC(=O)N(CCc3cccc(Cl)c3)[C@H]2C1`, the figure is 0.642%; as for `COCc1nc2n(n1)CCCC2Nc1nc(C(C)C)ns1` (centres undefined), 5.6%.
As for `CC(C)N(C)CC(=O)Nc1nccn1Cc1ccccc1Cl`, the figure is 0.0646%; as for `Clc1ccccc1C1(c2ccnc(-c3ccncc3)n2)CCNCC1`, -8.16%.
Take `CCn1c(CC2CCN(C(=O)c3cc(C(C)C)n[nH]3)CC2)n[nH]c1=O`: the cytotoxicity at 10 µM is -44.4%.
As for `CC(=O)NS(=O)(=O)c1ccc(F)cc1C(F)(F)F`, the figure is 1.25%.
Consider `c1ccc(COC[C@H]2CCC[C@@]23CNCCO3)nc1`, for which the cytotoxicity at 10 µM was -91.9%.
As for `CCc1nc2ccccc2c(=O)n1CC1(O)CCN(S(C)(=O)=O)CC1`, the figure is -3.5%.
As for `O=C(c1ccc(N2CCCC2)nc1)N1CCCC(n2cncn2)C1` (centres undefined), the figure is -5.22%; as for `CCn1nnc2c1C(COC)CN(Cc1cccs1)C2` (centres undefined), -16.5%.
Take `Cc1cnn(CCNCC(=O)NC2(C#N)CCCC2)c1`: the cytotoxicity at 10 µM is -13.2%.
For the compound `O=C(c1ccco1)N1CCC2(CC1)C(=O)NCCN2CC1CC1`, the cytotoxicity at 10 µM amounted to 4.3%.
As to `Fc1ccccc1OCCc1cc(C2CNCCO2)n[nH]1` (centres undefined), the cytotoxicity at 10 µM is -2.16%.
As for `CC(C)NC(=O)c1ccc2nnc(C3CCN(C(=O)NC(C)C)C3)n2c1` (centres undefined), the figure is -5.42%; as for `CCCN1CCc2[nH]cnc2C12CCN(C(=O)Cn1ccnc1C)CC2`, 13.7%.
Take `CC(C)c1nnc(NC(=O)N2CCCC2c2ccncc2)s1` (centres undefined): the cytotoxicity at 10 µM came out at 5.6%.
Turning to `COCCN1CCO[C@@H]2CN(Cc3ccccn3)C[C@@H]2C1`, the cytotoxicity at 10 µM is -3.06%.
Regarding `c1cc(-c2noc([C@@H]3CCCN3C3CCC3)n2)cc(N2CCCC2)n1`, the cytotoxicity at 10 µM is 5.94%.
As for `COc1ccccc1S(=O)(=O)Nc1ccc2c(C(=O)O)c[nH]c2c1`, the figure is -11.1%; as for `Cc1ncc(-c2ccnc(NC3CC3)n2)c(-c2cccnc2)n1`, -14.2%.
As for `Cc1csc(CNC(=O)NCCc2ccc3c(c2)OCCO3)n1`, the figure is 4.74%; as for `COCCN1C[C@@H](C)[C@@]2(COCCN(C(=O)Cc3ccccc3)C2)C1`, -12.4%.
In the case of `COc1ccc(OC)c(C2CCN(C(=O)C3CCC(O)CC3)C2)c1` (centres undefined) it was -1.65%.
